Most compounds without a hit are left out; they make up all but 4.6% or so of the library.
OX1R antag-1: antagonists of human orexin 1 receptor (OX1R); Orexin/Hypocretin receptor type 1 (Homo sapiens), O43613; OX1R-expressing cells, FRET antagonist read-out; inhibition, % at 6.6 µM; actives 1.8% (n = 330,000); in the data active = inhibition mostly above about 38%, no sharp cut-off; inactive = mostly below about 40%;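 also: 0% = agonist challenge alone and 100% = reference antagonist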
TAAR1 antagonist: human TAAR1 antagonists, primary screen, Fluo-8 calcium fluorescence, CHO RD-HGA16 cells. antagonist. inhibition, % at 3 µM. actives 1.5% (n = 360,000). AID 624466, 2012;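 active = inhibition above a per-plate cutoff, the mean inhibition of test compounds on that plate plus 3 SD, cut at about 49% in these data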;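 also: 0% = DMSO plus EC80 beta-PEA response and 100% = DMSO alone without agonist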
Target sequence (Q96RJ0 whole entry, looked up): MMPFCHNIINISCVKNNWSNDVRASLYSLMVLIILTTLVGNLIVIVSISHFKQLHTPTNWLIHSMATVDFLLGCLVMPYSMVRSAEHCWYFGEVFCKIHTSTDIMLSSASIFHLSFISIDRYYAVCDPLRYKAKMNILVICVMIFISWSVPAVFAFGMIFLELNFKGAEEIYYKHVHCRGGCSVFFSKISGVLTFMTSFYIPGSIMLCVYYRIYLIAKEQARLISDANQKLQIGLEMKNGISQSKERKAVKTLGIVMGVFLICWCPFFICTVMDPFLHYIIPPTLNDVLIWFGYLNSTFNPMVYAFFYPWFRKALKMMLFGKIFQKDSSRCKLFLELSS
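System: RD-HGA16 CHO cells with stable hTAAR1 and Gα16 | Probe or stimulus: EC80 β-phenethylamine stimulus | Dosing: 3 µM, single point | Times: Dye loading 75 min at 37 °C, then 30 min room temperature | Measured by: Fluo-8 calcium-sensitive fluorescence | Read-out basis: % inhibition of agonist calcium response | Replicates: n of 1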
GPR7 antag: GPR7 receptor antagonists, primary screen, cell-based, fluorescence, single concentration | Neuropeptides B/W receptor type 1 (Homo sapiens), P48145 | GPR7-expressing cells, fluorescence antagonist assay | inhibition, % at 4.4 µM | actives 1.1% (n = 290,000) | AID 1861, 2009; in the data active = inhibition above about 16%, passing the limit was not always enough;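 also: cells stimulated with the agonist NPW; 0% = agonist with vehicle and 100% = vehicle without agonist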
Target sequence (P48145 whole entry, looked up): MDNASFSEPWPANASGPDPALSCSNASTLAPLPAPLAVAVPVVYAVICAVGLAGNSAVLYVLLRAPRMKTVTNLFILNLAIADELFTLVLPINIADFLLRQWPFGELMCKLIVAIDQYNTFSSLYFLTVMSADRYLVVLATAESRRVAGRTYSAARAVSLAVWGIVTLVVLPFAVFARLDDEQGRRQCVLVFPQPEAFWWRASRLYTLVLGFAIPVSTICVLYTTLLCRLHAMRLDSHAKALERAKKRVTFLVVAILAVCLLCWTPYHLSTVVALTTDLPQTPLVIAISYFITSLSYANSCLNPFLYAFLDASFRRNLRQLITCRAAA
OX1R antag-2: OX1R (HCRTR1) antagonists, primary screen, fluorescence, CHO/OX1R cells, Fluo-8 calcium, orexin A | Fluo-8 calcium fluorescence | inhibition, % at 5 µM | actives 0.43% (n = 330,000) | AID 434989, 2010 | Orexin/Hypocretin receptor type 1 (Homo sapiens), O43613;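 active = inhibition above its plate's threshold, mean inhibition of all tested compounds on the plate plus 3 SD, cut at about 37% in these data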;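 also: 0% = orexin A challenge wells and 100% = SB-334867-A antagonist wells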
CHO parental Ca: ATP-evoked calcium signal inhibitors, parental CHO, primary screen, counter-screen for OX1R antagonist project, cell-based, fluorescence, Fluo-8 calcium dye; parental CHO-K1, ATP-induced calcium, Fluo-8 fluorescence; inhibition, % at 5.6 µM; actives 0.63% (n = 330,000);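 active = inhibition above that plate's mean sample inhibition plus 3 SD, cut at about 26% in these data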;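 also: 0% = ATP-challenged DMSO wells and 100% = DMSO wells without ATP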
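Material – parental CHO cells · Reagent – ATP stimulus · Compound – single nominal dose of 5.6 µM per compound · Detection – Fluo-8 fluorescence · Read-out basis – percent inhibition of calcium signal · Controls – ATP-challenged DMSO wells low, unchallenged DMSO wells high · Repeats – no replicates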
TAAR1 ag: human TAAR1 agonists, primary screen, Fluo-8 calcium fluorescence, CHO RD-HGA16 cells. activation, % at 3 µM. actives 0.99% (n = 360,000). AID 624467, 2012. vehicle wells 0%, saturating PEA agonist 100%;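 active = activation above the mean activation of all test compounds in the run plus 3 SD, cut at about 38% in these data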
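test system = CHO RD-HGA16 cells carrying human TAAR1 plus Gα16 | schedule = 17-24 h seeding, 75 min 37 °C dye, 30 min RT | compound dosing = 3 µM single concentration | control set = DMSO and PEA EC100 | replicates = n 1 | signal = Fluo-8 fluorescence, 5 s baseline then 140 s kinetic read | measure = percent activation vs PEA EC100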
GPR7 antag conf: GPR7 receptor antagonists, confirmation, cell-based, fluorescence, single concentration | shares compounds with GPR7 antag | GPR7-expressing cells, calcium fluorescence antagonist mode | inhibition, % at 4.4 µM | actives 52% (n = 2,400); in the data active = inhibition above about 24%;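 also: stimulated with the GPR7 agonist NPW; 0% = agonist plus vehicle and 100% = vehicle alone without agonist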
MCHR1 antag: MCHR1 antagonists in cells, counter-screen for GPR7 antagonist project, cell-based, fluorescence, human; inhibition, % at 4.4 µM; shares compounds with GPR7 antag; MCHR1-expressing cells, fluorescence antagonist assay; AID 2148, 2009; actives 62% (n = 2,400); in the data active = inhibition above about 22%;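 also: 0% = vehicle with agonist and 100% = vehicle without agonist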
* hit, by the source's call; · = not tested or not shown.

SMILES	OX1R antag-1	TAAR1 antagonist	GPR7 antag	OX1R antag-2	CHO parental Ca	TAAR1 ag	GPR7 antag conf	MCHR1 antag
COc1ccc(N(C)S(=O)(=O)c2cccc(C(=O)NC3CCCC3)c2)cc1	9.8	-30.7	39.0*	-11.1	-1.6	3.0	43.3*	23.6*
CCOC(=O)c1cccc(NC(=O)CCS(=O)(=O)c2cccc3nsnc23)c1	69.1	0.6	-7.6	-34.3	-25.0	19.3	·	·
CNc1ncnc2c1ncn2[C@H]1CN(Cc2ccc(Cl)cc2)C[C@@H](CO)O1	·	5.7	·	·	·	2.0	·	·
CC(NCc1ccc(-c2ccccc2)cc1)C(O)c1ccccc1 (stereo not drawn)	10.0	31.2	30.9*	-3.9	4.7	26.9	25.0*	51.1*
CCOc1cc(C2NC(=O)c3ccccc3O2)ccc1OC(C)C (stereo not drawn)	1.5	-20.2	-2.9	-8.4	-3.8	9.7	·	·
Cc1ccc(S(=O)(=O)CCC(=O)OCC(=O)NC(N)=O)cc1	10.9	-20.0	-9.9	3.9	-6.8	1.1	·	·
CC(C)(C)c1cc(C(=O)Nc2ccc(F)cc2)n(Cc2ccc(F)cc2)n1	54.6	64.8*	22.7*	-2.4	0.7	2.1	2.5	56.2*
CC(C)(CNC(=O)CC1C(=O)NCCN1Cc1cccc(F)c1F)N1CCOCC1 (stereo not drawn)	-6.7	-13.6	-10.7	-10.1	-0.8	2.8	·	·
OC(COC(c1ccccc1)c1ccccc1)CN1CCc2ccccc2C1 (stereo not drawn)	11.9	-0.9	-1.3	-57.2	-24.4	4.7	·	·
C[C@H](c1ccccc1)N1C[C@@H](COCc2ccccc2)Oc2cccc(N3CCCCC3)c2S1(=O)=O	·	0.4	·	·	·	5.1	·	·
Cc1ccc(/C=C2\C(=O)ON=C2c2ccccc2)o1	0.8	16.7	9.9	-4.3	3.8	7.1	·	·
CNC(=O)c1ccccc1Sc1cccc2cccc(C(=O)O)c12	-6.7	-3.3	-15.3	-5.5	-7.8	-0.7	·	·
O=S(=O)(c1cnc(Cl)c(Cl)c1)N1CCCc2ccccc21	18.1	10.2	30.1*	-23.1	-9.3	3.2	60.6*	51.6*
COc1cccc(C(=O)Nc2ccc(C(=O)c3ccncc3)cc2)c1	19.6	12.9	23.0*	13.2	7.6	12.2	23.4	47.1*
CCOc1cc(CNCCO)cc(Br)c1OCc1ccc(Cl)cc1Cl	-7.3	-4.4	42.2*	40.5*	18.9	11.2	68.1*	76.8*
Oc1cc(Nc2ccccc2)cc2cccnc12	26.9	4.5	·	5.7	1.7	7.2	·	·
Cc1ccc(Cl)cc1N1CCN(C(=O)C2CCC(=O)N(C3CCCCCC3)C2)CC1 (stereo not drawn)	12.7	-19.1	25.9*	-13.8	-8.8	2.9	36.6*	55.3*
CCOc1ccc(NC(=O)Nc2nc(SCC)ns2)cc1	40.8	17.6	24.7*	-5.3	37.1*	5.9	33.5*	65.5*
CC(C)C1N(C(=O)CN2CCCCC2)CCN1S(=O)(=O)c1ccccc1 (stereo not drawn)	16.6	4.1	26.6*	-5.9	0.2	5.0	-8.9	-1.7
O=C(Cc1ccccc1Cl)NCc1cccnc1	1.0	7.0	5.2	-3.6	-2.2	-0.3	·	·
COc1ccc(Cl)cc1N(CC(=O)NC1CC2CCC1C2)S(=O)(=O)c1ccccc1 (stereo not drawn)	26.2	-5.7	33.3*	-20.3	-15.9	-0.4	36.9*	62.3*
COc1ccc(Cl)cc1C(=O)NNC(=O)CSc1nncn1C	6.1	-16.4	·	-16.4	-7.5	1.3	·	·
COc1ccccc1CC(=O)N1CCN(c2cccc(C(F)(F)F)c2)CC1	12.4	-3.6	26.4*	-1.7	-1.4	2.7	37.9*	37.9*
CN(Cc1ccc(F)cc1)C(=O)CNC(=O)c1ccc2c(c1)OCO2	16.4	-13.7	·	-1.8	-10.4	1.6	·	·
CC(C)Cc1ccc(C(C)/C=C2/CCC(CN3CCCCC3)C2=O)cc1 (stereo not drawn)	·	11.8	·	·	·	4.4	·	·
SMILES	OX1R antag-1	TAAR1 antagonist	GPR7 antag	OX1R antag-2	CHO parental Ca	TAAR1 ag	GPR7 antag conf	MCHR1 antag
Cn1cccc1C(=O)NC(=O)COC(=O)CNC(=O)CNC(=O)c1ccc(Cl)cc1Cl	16.0	5.5	27.4*	-10.5	-21.6	3.1	8.1	1.2
COc1ccccc1N(C(=O)c1ccco1)C(C(=O)NC1CCCCC1)c1cc(OC)c(OC)c(OC)c1 (stereo not drawn)	41.7*	-5.1	33.5*	-23.5	-22.9	-0.8	37.1*	9.4
CC(NCC(=O)Nc1ccccc1C(=O)NC1CC1)c1ccc(S(N)(=O)=O)cc1 (stereo not drawn)	1.1	-1.2	·	-12.2	-7.0	15.2	·	·
COc1ccnc(Oc2ccc(F)cc2)c1C(=O)N/C=N/OCc1ccc(F)cc1	4.6	18.7	·	2.9	-7.3	48.9*	·	12.8
CN(CCOc1ccc(Cl)cc1)C(=O)c1cccc(S(=O)(=O)N2CCN(Cc3ccccc3)CC2)c1	·	22.1	·	·	·	6.0	·	·
CCc1ccc(/C=C2/C(=O)N(C)C(=S)N2CC(=O)OC)s1	8.8	8.9	26.9*	-22.6	-13.6	0.5	1.7	12.7
CCC1=NN(C(=O)c2ccc(Cl)cc2)C(O)(c2ccc(C)cc2)C1 (stereo not drawn)	·	4.4	-8.4	·	·	0.4	·	·
O=C(CSc1ccc2ccccc2c1)NCCc1ccc(O)c(O)c1	20.7	6.3	13.2	-3.1	-11.9	4.4	·	·
Cc1ccccc1NC1=C(Cl)C(=O)OC1OC(=O)c1ccccc1C (stereo not drawn)	25.2	40.8	52.0*	2.8	61.2*	6.4	20.0	58.9*
Cc1cc2oc(=O)cc(CNc3ccccc3F)c2cc1O	14.7	6.1	38.0*	-19.7	3.6	3.6	44.1*	68.1*
O=C(NC1CCCCC1)C(c1ccccc1F)N(C(=O)c1csnn1)C1CCCC1 (stereo not drawn)	23.8	4.4	22.6*	-27.7	-22.3	5.7	17.4	19.4
